For series [1], the system named is TNF-α-induced NF-κB activity. The format is cell-based, human. Conditions: at 50 μM; TNF-α 2 ng/mL, 6 h.
For the next series, the system named is HEK293 cell line. Put plainly: Cytotoxicity / survival in HEK293 cells, same conditions as the NF-κB assay. Format: cell-based, human.
Series [2] in a line: Chemical stability of 2 monitored by 1H and 13C NMR. Format: physicochemical. The following applies: in DMSO-d6 at room temperature (20 °C), after a month. The gist of the method:
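1D 1H and 13C spectra were recorded at 400 MHz or 500 MHz. Conversion was judged from a second set of NMR signals assigned to the C-8′ dehydration product.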

A further series relates to dicotyledons. The following applies: cited from earlier work.
Another series deals with Xanthomonas oryzae. Conditions: cited from earlier work.

Consider four compounds from publication PMC3993885 (Journal of Natural Products, 2014).

What is called IC50 is the point on the concentration scale where inhibition reaches its midpoint. “9′-deoxy-8′,8′-dihydroxyherbicidin B [Compound 2]” had an NF-κB % inhibition in series [1] of 96.2 ± 4.9%. For the same compound, the NF-κB % survival in the series on HEK293 cell line (% survival at a concentration of 50 μM) was 45.1 ± 5.7%. Besides, the concentration for half-maximal inhibition (IC50) in the series with HEK293 cell line (read-out: HEK293 cell line cytotoxicity IC50, same conditions as the NF-κB assay) came out at 13.7 ± 3.3 µM. Moreover, in series [2], the “conversion of 2 to 2a (dehydration at C-8′)” value is on record as about 70%.

As to `C/C=C(\CO)C(=O)O[C@H]1[C@H](O)[C@@H](C(=O)OC)O[C@@H]2C[C@H]3O[C@@H](n4cnc5c(N)ncnc54)[C@H](OC)[C@H]3O[C@]21O` [Compound 4, Herbicidin A], in the series on dicotyledons, the herbicidal activity entry is “herbicidal” and the toxicity toward dicotyledons result was “selectively toxic”. Besides, in the series with Xanthomonas oryzae, the “growth inhibition of Xanthomonas oryzae” value is reported as “significantly inhibited the growth”.

In the case of `COC(=O)[C@H]1O[C@@H]2C[C@H]3O[C@@H](n4cnc5c(N)ncnc54)[C@H](OC)[C@H]3O[C@@]2(O)[C@@H](O)[C@@H]1O` [Compound 5, Herbicidin B], in the series on dicotyledons, the herbicidal activity result is “herbicidal” and the toxicity toward dicotyledons entry is “selectively toxic”. Moreover, the “growth inhibition of Xanthomonas oryzae” value with Xanthomonas oryzae is given as “significantly inhibited the growth”.

As to aureonucleomycin [Compound 9], in the series on dicotyledons, the herbicidal activity result is given as “herbicidal” and the toxicity toward dicotyledons entry is reported as “selectively toxic”. In addition, the “growth inhibition of Xanthomonas oryzae” value in the series on Xanthomonas oryzae was “significantly inhibited the growth”.
